Experimental findings from ChEMBL document CHEMBL1148119, “Monoterpene hydroperoxides with trypanocidal activity from Chenopodium ambrosioides” (J Nat Prod, 2002) are described below.

Converted amounts (≈) assume the structure as drawn. The source made the active and inactive calls. The rule behind the calls is not given here.

The test system of data set [1] is Trypanosoma cruzi. As to the kind of experiment: Trypanocidal activity against Trypanosoma cruzi Tulahuen epimastigotes up to 400 uM after 24 hrs. Format: functional, organism-based. Put shortly: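 Tulahuen epimastigotes maintained in GIT medium with hemin (12.4 μM). Parasite suspension incubated 24 h with sample in EtOH plus autoclaved saline. Motility checked by microscopy (×100) and minimum lethal concentration (MLC) recorded. Duplicate assays; gentian violet positive control.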

Data set [2] concerns Trypanosoma cruzi. As to the kind of experiment: Trypanocidal activity against Trypanosoma cruzi Tulahuen epimastigotes assessed as minimal lethal concentration after 24 hrs. Format: functional. Put shortly: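 Tulahuen epimastigotes kept in GIT medium with hemin (12.4 µM). Parasites in medium (10 µL) incubated with sample in EtOH (5 µL) plus autoclaved saline (185 µL) for 24 h. Motility checked by microscopy (×100). MLC taken as minimum lethal concentration. Duplicates; gentian violet positive control.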

The next data set has as its system HeLa. As to the kind of experiment: Cytotoxicity against human HeLa cells at 10 ug/mL. Format: cell-based.
Data set [3] deals with Trypanosoma cruzi. As to the kind of experiment: Antitrypanosomal activity against Trypanosoma cruzi trypomastigotes infected in human HeLa cells assessed as infection rate at 1 ug/mL after 4 days by HeLa cell-infection assay. Format: functional. A digest of the protocol:
(§1)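 HeLa cells (5 × 10^3 cells/mL/well) grown on coverslips 2 days at 37 °C, 5% CO2, then infected with T. cruzi trypomastigotes (1.2 × 10^4 parasites/well). Compound in ethanol (10 µL) added right after infection. Day 4: fixed, Diff-Quik stained, mounted. >200 host cells in random fields scored for % infected cells (>1 amastigote) and mean amastigotes per infected cell. Mean ± SE.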

The test system of data set [4] is Trypanosoma cruzi. As to the kind of experiment: Antitrypanosomal activity against Trypanosoma cruzi trypomastigotes infected in human HeLa cells assessed as inhibition of infection at 1 ug/mL after 4 days by HeLa cell-infection assay. Format: functional. Details: scale not given: the % may be the effect or the level left. Put shortly: as §1
The subject of data set [5] is Trypanosoma cruzi. As to the kind of experiment: Antitrypanosomal activity against Trypanosoma cruzi trypomastigotes infected in human HeLa cells assessed as inhibition of amastigotes proliferation at 1 ug/mL after 4 days by HeLa cell-infection assay. Format: functional, organism-based. Put shortly: as §1
The test system of data set [6] is Trypanosoma cruzi. As to the kind of experiment: Antitrypanosomal activity against Trypanosoma cruzi trypomastigotes infected in human HeLa cells assessed as number of amastigotes per infected cell at 1 ug/mL after 4 days by HeLa cell-infection assay. Format: functional. Put shortly:
as §1

Consider `C=C(C)[C@H]1CCC(=C)[C@@H](O)C1`, for which, in the data set with Trypanosoma cruzi [1], the outcome was inactive.
Regarding `CN(C)c1ccc(C(=C2C=CC(=[N+](C)C)C=C2)c2ccc(N(C)C)cc2)cc1.[Cl-]` [GENTIAN VIOLET], in the data set on Trypanosoma cruzi [2], the MLC amounted to 6.3 µM.
On to `C=C(C)[C@H]1CCC(=C)[C@H](OO)C1`, for which the MLC with Trypanosoma cruzi [2] amounted to 1.6 µM (≈ 0.269 µg/mL). The Activity entry is “Toxic” with HeLa, 4.4% in the data set with Trypanosoma cruzi [3], 63% in the data set with Trypanosoma cruzi [4] and 18.6 with Trypanosoma cruzi [6]. Besides, the result in the data set on Trypanosoma cruzi [5] was inactive.
Consider `C=C(C)[C@@H]1C=C[C@](C)(O)CC1`, for which the result with Trypanosoma cruzi [1] was inactive.
`Oc1ncnc2[nH]ncc12` [ALLOPURINOL]: the results for the Activity in the data set on Trypanosoma cruzi [3] and in the data set with Trypanosoma cruzi [6] were 7% and 10.9, respectively. The outcome with Trypanosoma cruzi [5] was inactive.
Regarding `C=C(C)[C@@H]1C=C[C@@](C)(OO)CC1`, the MLC in the data set on Trypanosoma cruzi [2] came out at 0.8 µM (≈ 0.135 µg/mL). Besides, the Activity result in the data set on HeLa is on record as “Toxic”; in the data set on Trypanosoma cruzi [3], 0.13%; with Trypanosoma cruzi [6], 12. The result in the data set on Trypanosoma cruzi [4] was Active. For the same compound, the result with Trypanosoma cruzi [5] was inactive.
Consider `C=C(C)[C@@H]1C=C[C@](C)(OO)CC1`, for which the MLC with Trypanosoma cruzi [2] came out at 3.1 µM (≈ 0.522 µg/mL). In addition, the Activity result in the data set on HeLa is “Toxic”; with Trypanosoma cruzi [3] it was 1.5%; in the data set on Trypanosoma cruzi [4], 88%; in the data set on Trypanosoma cruzi [6], 19.1. In the data set with Trypanosoma cruzi [5], the outcome was inactive.
As to `C=C(C)[C@@H]1C=C[C@@](C)(O)CC1`, in the data set on Trypanosoma cruzi [1], the result was inactive.
As for `C=C(C)[C@H]1CCC(=C)[C@H](O)C1`, in the data set with Trypanosoma cruzi [1], the result was inactive.
Take `CC(C)C12C=CC(C)(CC1)OO2` (stereo unspecified) [ASCARIDOLE]: in the data set on Trypanosoma cruzi [2], the MLC was found to be 23 µM (≈ 3.87 µg/mL). Also, the Activity is given as 8.5% in the data set with Trypanosoma cruzi [3] and 22.8 in the data set on Trypanosoma cruzi [6]. Moreover, in the data set on Trypanosoma cruzi [5], the outcome was inactive.
In the case of `C=C(C)[C@H]1CCC(=C)[C@@H](OO)C1`, in the data set with Trypanosoma cruzi [2], the MLC came to 1.2 µM (≈ 0.202 µg/mL).
